ChEMBL document CHEMBL1144934, “Efficacious and orally bioavailable thrombin inhibitors based on a 2,5-thienylamidine at the P1 position: discovery of N-carboxymethyl-d-diphenylalanyl-l-prolyl[(5-amidino-2-thienyl)methyl]amide” (J Med Chem, 2003)
Values joined by “and” are separate entries in the source; they are usually repeats but may differ in a detail not shown here. Equal values may be shown once.

What was measured:
[1] = tested on: Canis lupus familiaris; experiment: Bioavailability of compound (F %) was evaluated at 5 mg/kg in dog; assay type: functional, organism-based
[2] = Bioavailability in rat; assay type: ADME, organism-based; conditions: in vivo
[3] = tested on: Primates; experiment: Bioavailability of compound(F %) was evaluated at mg/kg in Monkey; assay type: functional, organism-based
[4] = Area under curve (AUC) was determine after intravenous dosing at 2 mg/kg in monkey; assay type: functional, organism-based; parameters: dose 2 mg/kg
[5] = Area under curve (AUC) was determine after postoral dosing at 5 mg/kg in dog; assay type: functional, organism-based; parameters: dose 5 mg/kg
[6] = Area under curve (AUC) was determined after intravenous dosing at 10 mg/kg in rat; assay type: ADME, organism-based; parameters: dose 10 mg/kg, route intravenous; conditions: in vivo
In short: (§1)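 Male Sprague–Dawley rats (250–300 g), femoral artery and vein cannulated under light ether anesthesia; after recovery, 10 mg/kg given via femoral vein. Arterial blood sampled at 0, 1, 5, 15, 30, 60, 90, 120, 180, 240 min, collected into heparinized tubes, deproteinized with 2 volumes methanol, centrifuged; supernatant analyzed by HPLC (0.1% TFA/acetonitrile 81:19).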

[7] = Time of maximum plasma concentration of compound in monkey at 5 mg/kg was determined; assay type: functional, organism-based; parameters: dose 5 mg/kg
[8] = Steady state volume of distribution (Vdss) was determined after intravenous dosing at 10 mg/kg in rat; assay type: ADME, organism-based; parameters: dose 10 mg/kg, route intravenous; conditions: in vivo, read-out: Vdss; in short: as §1
[9] = Steady state volume of distribution (Vdss) was evaluated at 2 mg/kg after intravenous dosing in monkey; assay type: functional, organism-based; parameters: dose 2 mg/kg
[10] = Steady state volume of distribution (Vdss) was evaluated at 2.5 mg/kg after intravenous dosing; assay type: functional, organism-based; parameters: dose 2.5 mg/kg
[11] = Half life of compound (t 1/2) was evaluated at 2 mg/kg after intravenous dosing in monkey; assay type: functional, organism-based; parameters: dose 2 mg/kg
[12] = Half life of compound (t 1/2) was evaluated at 2.5 mg/kg after intravenous dosing; assay type: functional, organism-based; parameters: dose 2.5 mg/kg
[13] = Half life of compound (t 1/2) was evaluated at 20 mg/kg after postoral dosing in monkey; assay type: functional, organism-based; parameters: dose 20 mg/kg
[14] = Half life of compound (t 1/2) was evaluated at 5 mg/kg after postoral dosing; assay type: functional, organism-based; parameters: dose 5 mg/kg
[15] = Half life of compound was determined after intravenous dosing at 10 mg/kg in rat; assay type: ADME, organism-based; parameters: dose 10 mg/kg, route intravenous; conditions: in vivo; in short: as §1
[16] = Clearance value was determined after intravenous dosing at 10 mg/kg in rat; assay type: ADME, organism-based; parameters: dose 10 mg/kg, route intravenous; conditions: in vivo; in short: as §1
[17] = Clearance was determined after intravenous dosing at 2 mg/kg in monkey; assay type: functional, organism-based; parameters: dose 2 mg/kg
[18] = Maximal plasma concentration in dogs after 5 mg/kg oral dose; assay type: ADME, organism-based, Canis lupus familiaris; parameters: dose 5 mg/kg, route oral; conditions: dog
[19] = In vitro metabolic stability was determined using liver S9 fraction from dog at initial concentration of 20 uM; assay type: ADME, Canis lupus familiaris; conditions: read-out: Recovery
In short: (§2)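 Liver S9 (9000g supernatant of homogenate in Tris-acetate pH 7.4, KCl, EDTA) from rat, dog, monkey (pooled, n = 2) or human (n = 2); 20 µM final compound with NADPH generating system and S9 6.72 mg/mL in 100 mM phosphate pH 7.4, 37 °C. Samples methanol-deproteinized, HPLC; recovery after 30 min reported; no-NADPH control.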

[20] = (§3) In vitro metabolic stability was determined using liver S9 fraction from human at initial concentration of 20 uM; assay type: ADME; conditions: liver S9 fraction, read-out: Recovery; in short: as §2
[21] = organism: Homo sapiens; experiment: as §3; assay type: ADME; conditions: 20 µM; in short: as §2
[22] = target: Coagulation factor X (Homo sapiens, UniProt P00742); experiment: In vitro inhibition constant (Ki) against human Coagulation factor X was determined
Coagulation factor X, sequence (P00742 41-179 limits assumed): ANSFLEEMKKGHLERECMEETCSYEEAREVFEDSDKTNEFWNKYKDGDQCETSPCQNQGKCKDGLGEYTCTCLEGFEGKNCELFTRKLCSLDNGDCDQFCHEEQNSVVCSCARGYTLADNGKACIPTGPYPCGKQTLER
Coagulation factor X, sequence (P00742 235-488 limits assumed): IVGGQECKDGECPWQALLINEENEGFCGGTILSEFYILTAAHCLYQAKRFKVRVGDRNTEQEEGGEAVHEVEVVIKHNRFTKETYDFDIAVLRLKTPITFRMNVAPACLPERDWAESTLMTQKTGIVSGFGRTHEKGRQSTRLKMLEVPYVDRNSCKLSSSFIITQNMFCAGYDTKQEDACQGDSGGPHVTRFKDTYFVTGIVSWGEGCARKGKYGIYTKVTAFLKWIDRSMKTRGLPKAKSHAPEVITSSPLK

[23] = target: Plasminogen (Homo sapiens, UniProt P00747); experiment: In vitro inhibition constant (Ki) against human plasmin was determined
Plasminogen, sequence (P00747 97-580 limits assumed): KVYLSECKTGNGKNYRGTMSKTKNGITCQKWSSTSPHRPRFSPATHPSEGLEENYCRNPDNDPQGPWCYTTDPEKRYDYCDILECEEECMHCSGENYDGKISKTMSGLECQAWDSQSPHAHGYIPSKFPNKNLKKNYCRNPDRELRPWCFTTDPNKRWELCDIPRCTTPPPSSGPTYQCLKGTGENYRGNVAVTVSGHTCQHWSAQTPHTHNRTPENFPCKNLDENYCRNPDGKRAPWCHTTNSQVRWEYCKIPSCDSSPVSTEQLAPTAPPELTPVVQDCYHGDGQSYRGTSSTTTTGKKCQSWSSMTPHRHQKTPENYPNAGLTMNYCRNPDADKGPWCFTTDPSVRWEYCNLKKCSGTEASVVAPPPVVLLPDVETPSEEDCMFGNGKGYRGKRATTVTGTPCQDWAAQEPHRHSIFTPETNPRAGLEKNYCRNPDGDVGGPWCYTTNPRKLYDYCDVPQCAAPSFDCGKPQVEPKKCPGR
Plasminogen, sequence (P00747 581-810 limits assumed): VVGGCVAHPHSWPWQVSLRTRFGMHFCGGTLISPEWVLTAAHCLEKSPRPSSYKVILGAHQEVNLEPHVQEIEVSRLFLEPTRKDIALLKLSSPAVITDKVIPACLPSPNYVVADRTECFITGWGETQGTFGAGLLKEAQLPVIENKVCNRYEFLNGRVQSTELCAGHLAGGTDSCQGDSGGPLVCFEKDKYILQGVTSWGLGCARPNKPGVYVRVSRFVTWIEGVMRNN

[24] = tested on: Rattus norvegicus; experiment: In vivo inhibition of thrombus formation in thromboplastin-induced deep vein thrombosis (DVT) rat model after iv bolus dosing at 1 mg/kg; assay type: functional
[25] = organism: Rattus norvegicus; experiment: In vitro concentration of inhibitor to double the activated partial thromboplastin time was evaluated in rat; assay type: functional
In short: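 Rat plasma mixed with inhibitor and an equal volume of aPTT reagent (Platelin LS), incubated 5 min at 37 °C, then 100 μL of 25 mM CaCl2 added. Clotting time read on an automatic coagulometer. Value taken as the inhibitor concentration that doubles aPTT.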

[26] = tested on: Rattus norvegicus; experiment: Ex vivo activated clotting time was measured in rat plasma at 1 mg/kg; assay type: functional
[27] = organism: Rattus norvegicus; experiment: Ex vivo concentration of inhibitor to double the activated clotting time was measured in rat plasma; assay type: functional
[28] = target: Tissue-type plasminogen activator (Homo sapiens, UniProt P00750); experiment: In vitro inhibition constant (Ki) against human Tissue type plasminogen activator was determined
Tissue-type plasminogen activator, sequence (P00750 whole entry): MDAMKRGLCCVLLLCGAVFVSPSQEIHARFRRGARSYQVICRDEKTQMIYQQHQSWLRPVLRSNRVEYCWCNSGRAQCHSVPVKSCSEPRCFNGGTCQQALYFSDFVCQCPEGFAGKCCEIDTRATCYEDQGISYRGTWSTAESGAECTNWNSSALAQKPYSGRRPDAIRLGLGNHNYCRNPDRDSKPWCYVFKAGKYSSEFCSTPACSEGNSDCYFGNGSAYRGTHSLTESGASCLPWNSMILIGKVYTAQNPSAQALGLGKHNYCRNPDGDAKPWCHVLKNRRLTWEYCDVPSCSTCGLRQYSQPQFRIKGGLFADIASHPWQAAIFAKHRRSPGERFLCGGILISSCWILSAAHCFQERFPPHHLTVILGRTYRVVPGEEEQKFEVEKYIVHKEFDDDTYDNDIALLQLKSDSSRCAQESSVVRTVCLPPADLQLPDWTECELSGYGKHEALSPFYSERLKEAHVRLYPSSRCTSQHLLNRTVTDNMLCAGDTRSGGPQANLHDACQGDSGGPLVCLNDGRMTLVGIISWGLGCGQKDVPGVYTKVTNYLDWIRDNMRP

[29] = target: Trypsin (Homo sapiens, UniProt P07477+P07478+P35030); experiment: In vitro inhibition constant (Ki) against human trypsin was determined; assay type: protein assay
[30] = target: T1, Serine protease 1 (Bos taurus, UniProt P00760); experiment: In vitro inhibition constant (Ki) against […] trypsin was determined
T1 sequence (P00760 whole entry): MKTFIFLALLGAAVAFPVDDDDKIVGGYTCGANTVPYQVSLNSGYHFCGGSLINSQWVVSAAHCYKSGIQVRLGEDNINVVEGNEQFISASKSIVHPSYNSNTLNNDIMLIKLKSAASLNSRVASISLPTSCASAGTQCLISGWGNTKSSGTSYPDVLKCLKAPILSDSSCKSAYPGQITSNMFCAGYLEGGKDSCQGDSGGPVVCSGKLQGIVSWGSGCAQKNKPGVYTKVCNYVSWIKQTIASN

[31] = Selectivity of compound was determined between thrombin and human plasmin
[32] = target: Thrombin & trypsin (Homo sapiens) (UniProt P00734+P07477+P07478+P35030); experiment: Selectivity of compound was determined between thrombin and human trypsin; assay type: protein assay
[33] = Selectivity of compound was determined between thrombian and human t-PA
[34] = target: Thrombin and coagulation factor X (Homo sapiens) (UniProt P00734+P00742); experiment: Selectivity of compound was determined between thrombin and human factor Xa; assay type: protein assay
Thrombin and coagulation factor X (Homo sapiens), sequence (P00742 whole entry, looked up, other chains not shown): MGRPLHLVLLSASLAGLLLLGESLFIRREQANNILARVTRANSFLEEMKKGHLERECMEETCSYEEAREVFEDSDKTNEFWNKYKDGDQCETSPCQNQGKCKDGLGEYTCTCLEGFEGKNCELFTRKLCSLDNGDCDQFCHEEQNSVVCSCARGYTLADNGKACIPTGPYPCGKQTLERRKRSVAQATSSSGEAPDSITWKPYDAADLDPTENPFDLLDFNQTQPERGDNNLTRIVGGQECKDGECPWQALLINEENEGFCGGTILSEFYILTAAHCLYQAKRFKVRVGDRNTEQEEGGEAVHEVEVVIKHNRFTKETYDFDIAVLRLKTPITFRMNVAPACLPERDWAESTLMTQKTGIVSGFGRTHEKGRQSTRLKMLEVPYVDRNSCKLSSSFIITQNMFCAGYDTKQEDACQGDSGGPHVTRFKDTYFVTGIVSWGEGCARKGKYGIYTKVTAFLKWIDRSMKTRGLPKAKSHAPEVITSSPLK

[35] = In vitro metabolic stability was determined using liver S9 fraction from monkey at initial concentration of 20 uM; assay type: ADME, subcellular; conditions: simiiformes, read-out: Recovery; in short: as §2
[36] = Clearance value was determined after intravenous dosing at 2.5 mg/kg; assay type: functional, organism-based; parameters: dose 2.5 mg/kg
[37] = organism: Homo sapiens
[38] = Maximal plasma concentration in monkeys after 20 mg/kg oral dose; conditions: cynomolgus monkey
[39] = tested on: thrombin (Homo sapiens) & trypsin (Bos taurus); experiment: Selectivity of compound was determined between thrombin and bovine trypsin
[40] = Area under curve (AUC) was determine after oral dosing at 20 mg/kg in monkey
[41] = tested on: Canis lupus familiaris; experiment: Area under curve (AUC) was determine after intravenous dosing at 2.5 mg/kg in dog
[42] = Area under curve (AUC) was determine after intravenous dosing at 10 mg/kg; assay type: ADME, organism-based; parameters: dose 10 mg/kg, route intravenous; conditions: in vivo
[43] = target: Prothrombin (Homo sapiens, UniProt P00734); experiment: In vitro inhibition constant (Ki) against human thrombin

**Q.** Which bioavailability [1] does the source give for `N=C(N)c1ccc(CNC(=O)[C@@H]2CCCN2C(=O)[C@H](NCC(=O)O)C(c2ccccc2)c2ccccc2)s1` here?
**A.** Its bioavailability is 42%.

**Q.** What about the bioavailability [2] of the same molecule?
**A.** Its bioavailability is 43%.

**Q.** And the bioavailability [3]?
**A.** Its bioavailability is 15%.

**Q.** What about the AUC [4] of the same molecule?
**A.** The AUC was 3420 ng·h/mL.

**Q.** What about the AUC [5] of the same molecule?
**A.** The AUC was 6050 ng·h/mL.

**Q.** What about the AUC [6] of the same molecule?
**A.** The AUC was 17600 ng·h/mL.

**Q.** What about the Tmax [7] of the same molecule?
**A.** Its Tmax is 30 min and 90 min.

**Q.** And the Vd [8]?
**A.** The Vd was 0.258 L/kg.

**Q.** What about the Vdss [9] of the same molecule?
**A.** Its Vdss is 0.23 L/kg.

**Q.** What about the Vdss [10] of the same molecule?
**A.** Its Vdss is 0.223 L/kg.

**Q.** And the T1/2 [11]?
**A.** Its T1/2 is 23 min.

**Q.** And the T1/2 [12]?
**A.** The T1/2 was 54 min.

**Q.** And the T1/2 [13]?
**A.** Its T1/2 is 58 min.

**Q.** And the T1/2 [14]?
**A.** The T1/2 was 68 min.

**Q.** And the half-life [15]?
**A.** Its half-life is 47 min.

**Q.** And the clearance [16]?
**A.** Its clearance is 9.6 mL/min/kg.

**Q.** What about the CL (mL.min-1.kg-1) [17] of the same molecule?
**A.** The CL (mL.min-1.kg-1) was 9.8.

**Q.** What about the Cmax [18] of the same molecule?
**A.** The Cmax was 3800 ng/mL.

**Q.** And the remaining at 20 µM [19]?
**A.** Its remaining at 20 µM is 99%.

**Q.** What about the remaining at 20 µM [20] of the same molecule?
**A.** Its remaining at 20 µM is 95%.

**Q.** And the Recovery [21]?
**A.** The Recovery was 95%.

**Q.** What about the Ki [22] of the same molecule?
**A.** The Ki was 2250 nM.

**Q.** And the Ki [23]?
**A.** Its Ki is 7400 nM.

**Q.** What about the inhibition in vivo at 1 mg/kg [24] of the same molecule?
**A.** Its inhibition in vivo at 1 mg/kg is 100%.

**Q.** What about the APTT [25] of the same molecule?
**A.** The APTT was 0.97 µM.

**Q.** And the ACT [26]?
**A.** Its ACT is 12.

**Q.** What about the “Concentration to double activated clotting time” value [27] of the same molecule?
**A.** Its value is 0.85 µM.

**Q.** And the Ki [28]?
**A.** The Ki was 433 nM.

**Q.** What about the Ki [29] of the same molecule?
**A.** The Ki was 0.3 nM.

**Q.** What about the Ki [30] of the same molecule?
**A.** Its Ki is 3 nM.

**Q.** And the Selectivity [31]?
**A.** The Selectivity was > 10000.

**Q.** And the Selectivity [32]?
**A.** The Selectivity was 20.

**Q.** What about the Selectivity [33] of the same molecule?
**A.** Its Selectivity is > 10000.

**Q.** What about the Selectivity [34] of the same molecule?
**A.** Its Selectivity is > 10000.

**Q.** What about the remaining at 20 µM [35] of the same molecule?
**A.** The remaining at 20 µM was 83%.

**Q.** What about the CL (mL.min-1.kg-1) [36] of the same molecule?
**A.** Its CL (mL.min-1.kg-1) is 5.9.

**Q.** And the APTT [37]?
**A.** The APTT was 0.23 µM.

**Q.** And the Cmax [38]?
**A.** Its Cmax is 2100 ng/mL.

**Q.** What about the Selectivity [39] of the same molecule?
**A.** Its Selectivity is 200.

**Q.** What about the AUC [40] of the same molecule?
**A.** The AUC was 5150 ng·h/mL.

**Q.** And the AUC [41]?
**A.** The AUC was 7620 ng·h/mL.

**Q.** What does the source list for `N=C(N)c1csc(CNC(=O)[C@@H]2CCCN2C(=O)[C@H](NCC(=O)O)C(c2ccccc2)c2ccccc2)n1`?
**A.** bioavailability [2]: 21%; AUC [42]: 29100 ng·h/mL; Vd [8]: 0.189 L/kg; half-life [15]: 50 min; clearance [16]: 6 mL/min/kg; Ki [43]: 0.64 nM
